# Screening results: PubChem BioAssay, several laboratories
# Mcl1-Bid inh = Mcl-1/Bid binding inhibitors, primary screen, biochemical, TR-FRET, 1536-well. Induced myeloid leukemia cell differentiation protein Mcl-1 (Homo sapiens), Q07820. TR-FRET Mcl-1/Bid-Dy647 peptide binding. inhibition, % at 21.7 µM. 220,000 tested, 0.97% active;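 active means compounds that cut the binding signal by more than half at the single screening dose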;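 further: His-tagged Mcl-1 with europium anti-His antibody binding Bid BH3 peptide; 0% = Mcl-1 plus peptide wells and 100% = peptide-only wells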
# Target sequence (Q07820 whole entry, looked up): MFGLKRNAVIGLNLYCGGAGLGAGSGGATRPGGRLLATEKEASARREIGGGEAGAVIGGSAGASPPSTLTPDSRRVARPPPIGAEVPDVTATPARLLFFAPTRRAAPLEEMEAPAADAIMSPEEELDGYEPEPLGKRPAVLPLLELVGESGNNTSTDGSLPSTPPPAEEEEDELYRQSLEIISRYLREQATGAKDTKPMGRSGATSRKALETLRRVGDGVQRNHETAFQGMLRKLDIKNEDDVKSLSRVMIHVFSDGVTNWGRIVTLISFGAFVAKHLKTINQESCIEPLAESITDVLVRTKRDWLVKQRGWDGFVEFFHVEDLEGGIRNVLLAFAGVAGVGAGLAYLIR
# 14-3-3 Bad PPI = inhibitors of 14-3-3 zeta/Bad binding, primary screen, biochemical, TR-FRET, bovine 14-3-3 zeta. TR-FRET 14-3-3zeta/Dy647-pBad peptide displacement, 1 h. inhibition, % at 21.7 µM. 220,000 tested, 0.71% active. AID 781, 2007;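 active means inhibition above about 70%, limit read from the data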;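 further: 0% = full 14-3-3 plus peptide FRET controls and 100% = background without 14-3-3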
# Mcl1 Noxa PPI = Mcl-1/Noxa binding inhibitors, primary screen, biochemical, TR-FRET, 1536-well; Induced myeloid leukemia cell differentiation protein Mcl-1 (Homo sapiens), Q07820; TR-FRET Mcl-1/Noxa peptide binding, 2 h; inhibition, % at 21.7 µM; 220,000 tested, 1.5% active; AID 1022, 2008;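 active means compounds that cut the protein-peptide binding signal by more than 50% relative to plate controls in a single-dose test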;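 further: His-tagged Mcl-1 with rhodamine Noxa BH3 peptide and terbium anti-His antibody; 0% = Mcl-1 plus Noxa peptide wells and 100% = peptide-only wells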
# Hck-Nef inh = inhibitors of Nef-activated human Hck kinase, primary screen, biochemical, Z-Lyte FRET, 384-well, Hck-YEEI; Tyrosine-protein kinase HCK (Homo sapiens), P08631; Recombinant Hck-YEEI plus Nef, Z-Lyte FRET kinase assay; AID 463187, 2010; inhibition, % at 20 µM; 220,000 tested, 0.68% active;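 active means Hck-Nef kinase inhibition above about 50%, limit read from the data; inactive means inhibition below that limit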;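 further: 0% = DMSO with Hck plus Nef and 100% = Hck alone without Nef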
# Biofilm kill mix = clotrimazole potentiators killing C. albicans biofilm, primary screen, 4-compound mixtures; C. albicans biofilm persisters + clotrimazole, fluorescence viability; primary screen in compound mixtures of four per well; inhibition, % at 7.6 µM; 120,000 tested, 0.02% active; AID 1242, 2008;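 active means inhibition above 30.3% in the primary screen of four-compound pools, then above 30% when the compound was retested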;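 further: compounds exposed to preformed 24 h biofilms for 48 h; 0% = untreated biofilm control and 100% = clotrimazole plus chlorhexidine kill blank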
#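 Test system: C. albicans CAF4-2 wild-type biofilms; buffer or medium: RPMI/MOPS medium, pH 7.0; schedule: 24 h biofilm formation, then 48 h compound exposure, 37 °C; detection: Alamar Blue fluorescence; measure: percent inhibition of biofilm viability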
# Mcl-1 Bim block = inhibitors of Bim peptide binding to Mcl-1, primary screen, biochemical, bead-based flow cytometry, multiplex; 190,000 tested, 0.1% active; inhibition, % at 10 µM; Bim peptide-Mcl-1 binding; AID 1009, 2008; in the data active means inhibition above about 40%;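 further: 0% = no compound tracer wells and 100% = peptide blocker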
# Starred values were filed as active, the others as inactive; · = not tested or not shown; [ ] = another dose, or the depositor's remark. A selection: hits, their analogues and other compounds. The true share with any hit is near 3.2%.
SMILES,Mcl1-Bid inh,14-3-3 Bad PPI,Mcl1 Noxa PPI,Hck-Nef inh,Biofilm kill mix,Mcl-1 Bim block
Cc1ccc(S(=O)(=O)CCC(=O)OCc2ccc(Cl)c(Cl)c2)cc1,55.2*,3.9,10.9,-1.4,18.4,0.0
COc1ccc(Cl)cc1-n1c(C)cc(C=O)c1C,-9.0,-2.5,6.4,-2.0,·,44.0*
CC(Oc1ccccc1F)C(=O)NCCN1CCCCC1 (stereo not drawn),59.2*,4.3,-3.5,1.5,·,2.0
Cc1cc(/C=C(\C#N)C(=O)NCc2cccs2)c(C)n1-c1ccccc1F,-28.1,5.3,-7.0,-1.4,·,-1.0
O=C1c2ccccc2C(=O)N1CC#CCN1CCN(C(c2ccccc2)c2ccccc2)CC1,62.3*,32.8,21.8,-16.5,·,-4.0
Nc1nc(Nc2cccc(Cl)c2)nc(NCCO)c1[N+](=O)[O-],-16.3,-2.4,0.4,41.4,28.7,·
CC(C)(C)NCC(O)COc1ccccc1C(C)(C)C (stereo not drawn),-32.6,-13.0,54.2*,1.5,-2.9,-1.0
NC(=O)COC(=O)c1cc(-c2ccco2)nc2ccccc12,9.4,2.4,60.7*,-13.2,14.7,·
Cc1ccc(OCC(=O)Nc2ccc(N3CCN(S(C)(=O)=O)CC3)cc2)cc1C,-45.5,5.5,-4.4,15.0,15.9,2.0
Cc1ccc(C(=O)Nc2ccc(N3CCOCC3)cc2)cc1,-34.3,-7.0,1.3,2.8,·,-4.0
O=C(CSc1nc2ccc(Cl)cc2[nH]1)N1CCN(C(=O)c2ccco2)CC1,-8.6,3.8,57.1*,2.1,-3.5,21.0
CN(c1ccc(OCC(=O)OCC(=O)Nc2ccccc2)cc1)S(=O)(=O)c1cccs1,2.2,-14.3,13.2,3.5,6.7,-6.0
COC(=O)C1c2ccccc2-c2ccccc21,6.1,77.9*,10.1,21.6,14.2,-1.0
Cc1[nH]n(-c2ncc(-c3ccccc3)s2)c(=O)c1C(c1ccc(Br)cc1)C(C#N)C#N (stereo not drawn),28.4,-24.8,77.9*,4.5,13.3,-6.0
COc1ccccc1N1CSC2=C(C#N)C(c3ccc(SC)cc3)CC(=O)N2C1 (stereo not drawn),1.5,-7.8,83.0*,3.8,·,8.0
O=C(CC1C(=O)NCCN1Cc1ccccc1C(F)(F)F)NCCn1cccn1 (stereo not drawn),-28.3,-3.0,5.4,14.9,21.8,1.0
CC(=O)Nc1ccccc1OCC(=O)NCCC1=CCCCC1,-14.4,-3.6,-4.2,14.7,2.7,0.0
COC(=O)c1ccc(CNC(=O)COc2ccccc2Br)o1,-8.3,7.8,-0.8,-1.1,·,-3.0
CC(=O)Nc1ccc2nc(NC(=O)c3cccs3)sc2c1,-47.3,-1.6,14.5,24.0,17.4,·
O=C1CCCC/C1=C/NCc1ccccc1,-36.2,-22.9,-2.7,18.4,9.3,-1.0
O=C(c1ccccc1F)N1CCN(CC2CC3C=CC2C3)CC1 (stereo not drawn),11.1,81.4*,3.0,0.2,·,0.0
CC1CCOC(c2coc3ccccc3c2=O)O1 (stereo not drawn),-10.9,7.5,18.0,4.9,18.2,14.0
O=C(CSc1ncnc2[nH]ncc12)Nc1cccc(Oc2ccccc2)c1,-6.9,-5.3,-3.6,11.7,7.5,-2.0
CCOC(=O)Cc1c(Sc2ccccc2)c2ccccc2n1C,-3.4,-1.4,-11.5,2.2,22.4,0.0
COc1cccc2cc(C(=O)Oc3ccc(NC(C)=O)cc3)c(=O)oc12,94.3*,14.2,-0.7,0.8,12.5,2.0
CCN(c1ccc(NC(=O)COC(=O)c2ccc(C)c(S(=O)(=O)N3CCOCC3)c2)cc1)C(C)C,24.1,0.1,74.5*,2.8,·,-6.0
